# According to ChEMBL document CHEMBL6083194, “Discovery and evaluation of 3-(2-isocyanobenzyl)-1H-indole derivatives as potential quorum sensing inhibitors for the control of Pseudomonas aeruginosa infections in vitro” (RSC Med Chem, 2024):
# Calls of active or inactive are those of the source. No cut-off for these calls is given here.
# Tests used:
# Pseudomonas aeruginosa [1] = assay: Inhibition of pyocyanin production in Pseudomonas aeruginosa PAO1 at 1/2 time MIC incubated for 18 hrs; format: functional
# Outline: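 Overnight PAO1 in LB diluted to OD600 = 0.05, subcultured 5–7 h to mid-log, rediluted to OD600 = 0.05. 5 mL with compound grown 18 h at 37 °C, 200 rpm. Supernatant extracted with 3 mL chloroform, back-extracted into 0.2 M HCl, absorbance at 520 nm.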
# Pseudomonas aeruginosa [2] = assay: Anti-virulence effect in Pseudomonas aeruginosa PAO1 assessed as inhibition of EPS production at 25 ug/ml; format: functional; design: scale not given: the % may be the effect or the level left; conditions: dose 25 µg/ml
# Outline: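 PAO1 grown with compound (6.25–25 μg mL−1) in 24-well plates for 24 h at 37 °C and 180 rpm; DMSO and RSV (25 μg mL−1) as controls. Biofilms washed with water, then treated with 0.9% NaCl, 5% phenol and 0.2% hydrazine sulfate. Held 1 h in the dark, read at OD490. Three independent experiments.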
# Pseudomonas aeruginosa [3] = assay: Anti-virulence effect in Pseudomonas aeruginosa PAO1 assessed as inhibition of pyocyanin production at 25 ug/ml; format: functional; design: scale not given: the % may be the effect or the level left; conditions: dose 25 µg/ml
# Outline: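 Overnight PAO1 culture in LB at 37 °C, diluted to OD600 0.05 and subcultured 5–7 h to mid-log phase, then re-diluted to OD600 0.05. Grown 18 h at 37 °C and 200 rpm with compound (6.25, 12.5, 25 μg mL−1) or DMSO. Supernatant extracted into chloroform, back-extracted into 0.2 M HCl, read at 520 nm.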
# Pseudomonas aeruginosa [4] = assay: Inhibition of biofilm formation in Pseudomonas aeruginosa PAO1 incubated for 24 hrs crystal violet staining based SEM assay; format: functional, organism-based
# Pseudomonas aeruginosa [5] = assay: Inhibition of biofilm formation in Pseudomonas aeruginosa PAO1 at 25 ug/ml incubated for 24 hrs crystal violet staining based assay; format: functional
# Outline: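 PAO1 grown statically for 24 h in LB ± compound in 24-well plates. Planktonic cells removed; attached cells stained with 0.05% crystal violet, rinsed, dissolved in 95% ethanol, read at OD570. DMSO negative, resveratrol positive control; SD from three independent experiments.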
# Pseudomonas aeruginosa [6] = assay: Induction of biofilm eradication in Pseudomonas aeruginosa PAO1 at 25 ug/ml by crystal violet staining based assay; format: functional; conditions: dose 25 µg/ml
# Outline: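 PAO1 biofilms grown overnight at 37 °C in LB in 24-well plates, washed with PBS, then fresh LB with compound added and grown overnight again. Washed, methanol-fixed, crystal violet stained, ethanol solubilised, read at OD570. DMSO negative, resveratrol positive control.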
# Pseudomonas aeruginosa [7] = assay: Anti-virulence effect in Pseudomonas aeruginosa PAO1 assessed as decrease in protease level at 25 ug/ml; format: functional; design: scale not given: the % may be the effect or the level left; conditions: dose 25 µg/ml
# Outline: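 Overnight PAO1 culture diluted 1:100 into LB with compound (6.25–25 μg mL−1), grown at 37 °C and 180 rpm; DMSO and RSV (25 μg mL−1) as controls. Culture supernatant mixed with 2% azocasein in 1 M Tris–HCl pH 8.0 for 15 min at 37 °C. Reaction stopped with 10% TCA, centrifuged, NaOH added, read at OD440.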
# Pseudomonas aeruginosa [8] = assay: Anti-virulence effect in Pseudomonas aeruginosa PAO1 assessed as inhibition of rhamnolipid production at 25 ug/ml; format: functional; design: scale not given: the % may be the effect or the level left; conditions: dose 25 µg/ml
# Outline: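 PAO1 culture supernatant from growth with compound (6.25–25 μg mL−1) at 37 °C and 180 rpm, or with DMSO or RSV (25 μg mL−1) as controls. Orcinol assay: 100 μL sample plus 0.19% orcinol in 53% H2SO4, heated 30 min at 80 °C, cooled, read at 421 nm. At least three experiments in triplicate.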
# [9] = Inhibition of quorum sensing system in Chromobacterium violaceum CV026
# Outline: (§1)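 Plate screen. CV026 grown overnight in LB with 50 μg ml−1 kanamycin; 15 μl seeded into 15 ml LB agar (1.0% agarose) containing 20 μM C4-HSL. PAO1 plates run in parallel. Test colonies inoculated by toothpick, incubated overnight at 37 °C. Ring of colourless viable cells around the colony scored as inhibition.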
# [10] = Inhibition of quorum sensing system in Pseudomonas aeruginosa PAO1; outline: as §1
# Pseudomonas aeruginosa [11] = assay: Inhibition of biofilm formation in Pseudomonas aeruginosa PAO1 at 1/2 times MIC incubated for 24 hrs crystal violet staining based SEM assay; format: functional
# Pseudomonas aeruginosa [12] = assay: Antibacterial activity against Pseudomonas aeruginosa PAO1 by serial dilution method; format: functional
# Outline: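 PAO1 in LB, 37 °C. MIC by CLSI 2-fold serial dilution in Mueller–Hinton broth, inoculum 1–5 × 10^5 CFU mL−1, DMSO stocks. Growth curves: overnight culture diluted to OD600 = 0.05, subcultured to mid-log, rediluted to OD600 = 0.05, 3 mL with compound; OD620 read at 1, 3, 5, 7, 9, 11 and 24 h at 37 °C; DMSO negative control.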
# Pseudomonas aeruginosa [13] = assay: Inhibition of rhamnolipid production in Pseudomonas aeruginosa PAO1 at 1/4 times MIC by orcinol method; format: functional
# Outline: (§2)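 Overnight PAO1 diluted 1:100 into LB with compound, 37 °C, 180 rpm; DMSO control. Supernatant (100 μL) mixed with 900 μL 0.19% orcinol in 53% H2SO4, heated 30 min at 80 °C, cooled, read at 421 nm.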
# Pseudomonas aeruginosa [14] = assay: Inhibition of rhamnolipid production in Pseudomonas aeruginosa PAO1 at 1/2 to 1/4 times MIC by orcinol method; format: functional, organism-based; outline: as §2
# Pseudomonas aeruginosa [15] = assay: Inhibition of rhamnolipid production in Pseudomonas aeruginosa PAO1 at 1/2 times MIC by orcinol method; format: functional; outline: as §2
Structure (SMILES),inhibition (INH) (Pseudomonas aeruginosa [1]),Activity (Pseudomonas aeruginosa [2]),Activity (Pseudomonas aeruginosa [3]),inhibition (Pseudomonas aeruginosa [4]),inhibition at 25 µg/mL (Pseudomonas aeruginosa [5]),Activity (Pseudomonas aeruginosa [6]),Activity (Pseudomonas aeruginosa [7]),Activity (Pseudomonas aeruginosa [8]),inhibition (Pseudomonas aeruginosa [1]),inhibition [9],inhibition [10],inhibition (INH) (Pseudomonas aeruginosa [11]),MIC (Pseudomonas aeruginosa [12]),inhibition (INH) (Pseudomonas aeruginosa [13]),inhibition (Pseudomonas aeruginosa [14]),inhibition (INH) (Pseudomonas aeruginosa [15])
Oc1ccc(/C=C/c2cc(O)cc(O)c2)cc1 [RESVERATROL],38%,22%,26%,Dose-dependent-effect,55%,47%,26%,12%,–,–,–,–,–,–,–,–
COc1ccc2[nH]cc(Cc3ccccc3C#N)c2c1,–,–,–,Dose-dependent-effect,–,–,–,–,Active; Showed Higher Activity Than Positive Control Rsv,Active; Showed Higher Activity,Active; Strong Inhibition Observed,7%,6 µg/mL,30%,Active,44%
